# An excerpt weighted towards active compounds, which were near 6.6% of everything screened.
# Lung fibro prol – blocks proliferation of human lung fibroblasts. LL 47 human lung fibroblast viability, ATP luminescence; stronger effect = lower value. viability, % at 10 µM. hit rate 1.1% among 85,000. AID 719;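 active = viability at or below 50% in the single dose screen; inactive = viability above 50%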;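 also: compound exposure lasted 72 h before the ATP readout; 100% = median luminescence of untreated cell-only wells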
#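 Test system: LL 47 human lung fibroblasts / Incubation: 72 h compound exposure at 37 °C after overnight plating / Technique: luminescent ATP detection, CellTiter-Glo / Compound dosing: 0.1% DMSO in all compound wells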
# Jurkat tox 60K – reduces viability or proliferation of Jurkat cells | Jurkat E6.1 viability, ATP luminescence, 48 h | inhibition, % at 4 µM | hit rate 1.2% among 56,000 | AID 463;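 active = inhibition above the mean inhibition of all tested compounds plus 3 SD, cut at about 28% in these data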
# HUVEC inhibit – blocks proliferation of human endothelial cells; HUVEC proliferation, CellTiter-Glo luminescence, 72 h; stronger effect = lower value; viability, % at 10 µM (by protocol); hit rate 1.1% among 86,000; AID 648;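 active = viability at or below 30%; inactive = viability above 30%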;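 also: 100% = median luminescence of DMSO-only cell control wells on each plate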
# H69AR inhibit – blocks growth of human H69AR lung tumor cells | H69AR lung tumor viability, ATP luminescence, 72 h; stronger effect = lower value | viability, % at 10 µM | hit rate 6% among 85,000 | AID 598;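 active = viability at or below 40%; inactive = viability above 40%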;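 also: multidrug resistant small cell line overexpressing MRP-1 efflux transporter; 100% = mean luminescence of untreated control wells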
# Numbers without * were called inactive; nt = no result given.
SMILES,Lung fibro prol,Jurkat tox 60K,HUVEC inhibit,H69AR inhibit
CCCCCCCCNC(C)C(O)c1ccc(SC(C)C)cc1 (centres undefined),4.0*,nt,2.6*,1.7*
Cc1cc(C)nc(N2CCCC(C(=O)NCC(c3ccccc3)c3ccccc3)C2)n1 (centres undefined),101,nt,95,82
O=C(CN1CCN(Cc2ccc(Cl)cc2)C1=O)NCCN1CCCC1,98,0,98,94
Cc1ccc(-c2noc(CN3C(C)CCCC3C)n2)cc1 (centres undefined),94,2,105,138
CC(C)Nc1nc(NC(C)C)nc(N(C#N)CCOc2ccc(Cl)cc2Cl)n1,84,nt,87,28*
COc1cccc(C2=NOC(C(=O)NCc3ccc(F)cc3)C2)c1 (centres undefined),90,-5,76,85
O=c1c2cc(N3CCOCC3)ccc2[nH]c(=S)n1Cc1ccc(Cl)cc1,78,nt,53,76
c1ccc(-n2ncc3c(NCc4ccc5c(c4)OCO5)ncnc32)cc1,87,8,89,87
CNc1sc(C(=O)c2ccc(F)cc2)c(N)c1-c1nc2ccccc2s1,57,nt,25*,5.7*
CCOC(=O)Nc1cc(=O)c2ccccc2o1,nt,90*,61,14*
CCn1c(COc2ccccc2C)nnc1SCC(=O)CC(=O)Nc1ccccc1,108,1,85,93
CCC(=C(c1ccc(OC)cc1)c1ccc(OC)cc1)c1cn(CC(O)CN2CCN(C)CC2)c2ccccc12 (centres undefined),21*,nt,3.0*,1.6*
CSc1nc(N2CCN(CCO)CC2)c2sc3nc(-c4ccco4)c4c(c3c2n1)CCC4,98,nt,77,0.8*
Cc1ccc(-c2nn3c(-c4cccc(Cl)c4)nnc3s2)cc1,98,nt,72,21*
CCOC(=O)c1c(Nc2ccc(Cl)cc2)sc(/C=C2\C=Nc3ccccc32)c1O,46*,nt,12*,2.7*
CN(C(=O)Cc1ccccc1)n1cnnc1,100,nt,98,98
COc1ccc(OC(C)C(=O)N2CCc3ccccc3C2)cc1 (centres undefined),96,-5,74,25*
O=C(COc1ccccc1)N1CCN(c2ncnc3c2cnn3-c2ccccc2)CC1,96,11,115,40*
CCCCOC(=O)c1[nH]c2c(c1C)C(=O)CC(c1cc(OC)c(OC)c(OC)c1)C2 (centres undefined),93,46*,74,117
CCOc1cc(/C=N/N=C(\N)c2nonc2N)cc(Br)c1OCc1cccc2ccccc12,41*,nt,7.5*,13*
Cc1oc(-c2cccc(Cl)c2)nc1CN1CCC(C(=O)NCc2ccco2)CC1,102,8,83,83
Fc1cccc(-c2oncc2-c2nnnn2-c2ccc(Cl)cc2)c1,99,nt,95,81
Cc1ccc2cc(CCNC(=O)c3ccc(Br)o3)c(=O)[nH]c2c1,99,-8,86,91
CC1=C(C(=O)OCc2ccc3c(c2)OCO3)C(c2ccccc2OCc2ccccc2)NC(=O)N1 (centres undefined),96,nt,86,77
CCOC(=O)c1oc2ccccc2c1N,104,nt,92,96
SMILES,Lung fibro prol,Jurkat tox 60K,HUVEC inhibit,H69AR inhibit
CC(C)c1nnc(NC(=O)c2c(O)c3cccc4c3n(c2=O)CC4)s1,96,-3,86,28*
CC(=O)c1c(C)[nH]c(C(=O)CSc2nnc(-c3ccco3)n2Cc2ccccc2)c1C,91,4,79,39*
CCNC(=O)C1CC(=O)N(Cc2ccc3c(c2)OCO3)C(=Nc2ccc(F)cc2)S1 (centres undefined),81,10,83,80
Cc1nc(N2CCN(C(c3ccccc3)c3ccccc3)CC2)[nH]c(=O)c1C,91,4,86,85
Cc1oc(-c2cccc(Cl)c2)nc1CN1CCC(C(=O)N2CCN(c3ccccc3F)CC2)CC1,86,3,16*,5.8*
C=CCn1c(SCC(=O)Nc2ccccc2OC)nnc1-c1ccco1,91,-8,84,87
N#CC1(C#N)COC23CCCCC2C1(C#N)C(=N)O3 (centres undefined),66,nt,78,8.2*
Cc1ccc2c(c1)cc(CN(Cc1ccco1)C(=O)COc1ccccc1)c1nnnn12,102,8,84,38*
O=C(C1CC=CCC1)N1CCN(C(=O)C2CC=CCC2)CC1 (centres undefined),108,nt,90,95
C=CCN(CC=C)Cc1c(C)[nH]c2ccc(C(=O)OCC)cc2c1=O,100,nt,92,81
O=S(=O)(c1ccccc1Cl)N1CCCC(c2nc(-c3cccnc3)no2)C1 (centres undefined),108,-2,117,89
CC1CC(C)CN(Cc2nc(N)nc(Nc3ccccc3)n2)C1 (centres undefined),96,nt,98,77
COCc1cc(=O)[nH]c(Nc2nc3ccc(C)cc3o2)n1,5.2*,nt,39,21*
Cn1cnc2cc(NS(=O)(=O)c3ccc(Br)cc3)ccc21,85,11,98,39*
COc1ccc(-c2nc(Cn3c(SCc4ccc(C)cc4)nc4ccncc43)c(C)o2)cc1OC,93,nt,73,19*
CN1CCN(C(=O)c2ccc(COc3ccc(Cl)cc3Cl)cc2)CC1,86,2,13*,75
CN(C)S(=O)(=O)c1cc(S(=O)(=O)N(C)C)c(Cl)cc1N,95,3,94,85
CCCCc1oc2ccccc2c1C(=O)c1cc(I)c(OCCN(CC)CC)c(I)c1,90,nt,17*,2.1*
CCn1cc([N+](=O)[O-])c(C(=O)N2N=C(c3ccc4ccccc4c3)CC2c2ccccc2O)n1 (centres undefined),80,nt,15*,86
Cc1cc(NCCCN2CCOCC2)n2nc(C)c(-c3ccccc3)c2n1,100,4,94,22*
CCOC(=O)c1cnc(-n2nc(C)cc2C)nc1NCc1ccccc1,73,2,70,2.4*
Cc1ccnc(NC(=S)NC(=O)/C=C/c2ccco2)c1,72,nt,64,26*
COC(=O)CC(N)c1ccc(OC)c2ccccc12 (centres undefined),100,nt,100,92
CCOC(=O)c1c(CN2CCN(CCO)CC2)n(C)c2cc(Br)c(OC)cc12,72,nt,45,16*
CC1=Nc2ncnn2C(c2ccccc2)/C1=N\O (centres undefined),101,-5,101,96
SMILES,Lung fibro prol,Jurkat tox 60K,HUVEC inhibit,H69AR inhibit
Cc1nc(SCC(O)CO)c([N+](=O)[O-])[nH]1 (centres undefined),99,nt,91,107
COc1ccccc1Cn1c(=O)c2ccccc2n2c(Sc3ncnc4sccc34)nnc12,56,-4,75,1.4*
Nc1cccc(C(=O)Nc2ccc3nc(-c4cccnc4)[nH]c3c2)c1,113,nt,110,66
O=C(Nc1cnc2ccccc2c1)c1cccnc1,102,-8,106,7.7*
Fc1ccc(Nc2nc(N3CCOCC3)c3ccccc3n2)cc1,91,nt,65,35*
O=C(O)c1ccc(Cl)c(S(=O)(=O)NCc2ccco2)c1,98,-1,106,91
COC(=O)c1ccccc1NC(=O)CSc1nnc(-c2cccnc2)n1C,105,nt,101,93
